In brackets after ≈: the same amount, converted by molar mass. Activity calls are given as the source filed them. The calls are words filed in the database; no cut-off is given here.
Legend:
Mycobacterium avium [1] = test: Antimycobacterial activity against isoniazid, rifampicin, ethambutol and ofloxacin-resistant Mycobacterium avium My 330/88 after 21 days; assay type: functional; settings: My 330/88, 504 h
Summary of the method: (§1)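 Micromethod MIC in Šula's semisynthetic medium at 37 °C. Compounds added in DMSO at 1000 down to 0.032 µmol/L. Isoniazid standard in sterile water at 0.5–250 µmol/L. Inocula: H37Rv 10^3, M. avium 10^5, M. kansasii 10^4. Read at 14 and 21 d, plus 7 d for M. kansasii.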

Mycobacterium avium [2] = test: Antimycobacterial activity against isoniazid, rifampicin, ethambutol and ofloxacin-resistant Mycobacterium avium My 330/88 after 14 days; assay type: functional; settings: My 330/88, 336 h; summary of the method: as §1
[3] = test system: Mycobacterium tuberculosis; test: Antimycobacterial activity against Mycobacterium tuberculosis H37Rv My 331/88 after 21 days; assay type: functional; settings: H37Rv My 331/88, 504 h; summary of the method: as §1
[4] = test system: Mycobacterium tuberculosis; test: Antimycobacterial activity against Mycobacterium tuberculosis H37Rv My 331/88 after 14 days; assay type: functional; settings: H37Rv My 331/88, 336 h; summary of the method: as §1
[5] = test system: Trichophyton mentagrophytes; test: Antifungal activity against Trichophyton mentagrophytes 445 after 120 hrs by broth microdilution method; assay type: functional; settings: Trichophyton mentagrophytes, 445, 120 h
Summary of the method: (§2)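 Filamentous dermatophyte tested by broth microdilution in RPMI 1640 with glutamine, fluconazole as reference. Value expressed as IC50 relative to growth control. Read at 72 and 120 h.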

[6] = test system: Trichophyton mentagrophytes; test: Antifungal activity against Trichophyton mentagrophytes 445 after 72 hrs by broth microdilution method; assay type: functional; settings: Trichophyton mentagrophytes, 445, 72 h; summary of the method: as §2
Lichtheimia corymbifera [7] = test: Antifungal activity against Absidia corymbifera 272 after 48 hrs by broth microdilution method; assay type: functional; settings: Lichtheimia corymbifera, 272, 48 h
Summary of the method: (§3)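 Broth microdilution in RPMI 1640 with glutamine, fluconazole as reference. For yeasts, MIC is ≥80% growth reduction (IC80) versus control. For filamentous fungi, the value is expressed as IC50. Readings at 24 and 48 h.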

Lichtheimia corymbifera [8] = test: Antifungal activity against Absidia corymbifera 272 after 24 hrs by broth microdilution method; assay type: functional; settings: Lichtheimia corymbifera, 272, 24 h; summary of the method: as §3
Aspergillus fumigatus [9] = test: Antifungal activity against Aspergillus fumigatus 231 after 48 hrs by broth microdilution method; assay type: functional; settings: Aspergillus fumigatus, 231, 48 h; summary of the method: as §3
Aspergillus fumigatus [10] = test: Antifungal activity against Aspergillus fumigatus 231 after 24 hrs by broth microdilution method; assay type: functional; settings: Aspergillus fumigatus, 231, 24 h; summary of the method: as §3
Trichosporon asahii [11] = test: Antifungal activity against Trichosporon asahii 1188 after 48 hrs by broth microdilution method; assay type: functional; settings: Trichosporon asahii, 1188, 48 h; summary of the method: as §3
Trichosporon asahii [12] = test: Antifungal activity against Trichosporon asahii 1188 after 24 hrs by broth microdilution method; assay type: functional; settings: Trichosporon asahii, 1188, 24 h; summary of the method: as §3
Pichia kudriavzevii [13] = test: Antifungal activity against Candida krusei E28 after 48 hrs by broth microdilution method; assay type: functional; settings: E28, 48 h; summary of the method: as §3
Pichia kudriavzevii [14] = test: Antifungal activity against Candida krusei E28 after 24 hrs by broth microdilution method; assay type: functional; settings: E28, 24 h; summary of the method: as §3
Candida albicans [15] = test: Antifungal activity against Candida albicans ATCC 44859 after 48 hrs by broth microdilution method; assay type: functional; settings: ATCC 44859, 48 h; summary of the method: as §3
Candida albicans [16] = test: Antifungal activity against Candida albicans ATCC 44859 after 24 hrs by broth microdilution method; assay type: functional; settings: ATCC 44859, 24 h; summary of the method: as §3
Nakaseomyces glabratus = test: Antifungal activity against Candida glabrata 20/I at 500 micromol/L after 24 to 48 hrs by broth microdilution method; assay type: functional, organism-based; summary of the method: as §3
Candida tropicalis = test: Antifungal activity against Candida tropicalis 156 at 500 micromol/L after 24 to 48 hrs by broth microdilution method; assay type: functional, organism-based; summary of the method: as §3
Pseudomonas aeruginosa = test: Antibacterial activity against Pseudomonas aeruginosa CCM 1961 at 500 micromol/L after 24 to 48 hrs by broth microdilution method; assay type: functional, organism-based
Summary of the method: (§4)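 Broth microdilution in Mueller–Hinton broth, compounds dissolved in DMSO, tested over a dilution series from 500 downward. MIC taken as ≥95% growth reduction (IC95) versus drug-free control. Benzylpenicillin comparator. Readings at 24 and 48 h.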

Klebsiella pneumoniae [17] = test: Antibacterial activity against ESBL-positive Klebsiella pneumoniae J 14368/08 at 500 micromol/L after 24 to 48 hrs by broth microdilution method; assay type: functional, organism-based; summary of the method: as §4
Klebsiella pneumoniae [18] = test: Antibacterial activity against Klebsiella pneumoniae D 11750/08 at 500 micromol/L after 24 to 48 hrs by broth microdilution method; assay type: functional, organism-based; summary of the method: as §4
Escherichia coli = test: Antibacterial activity against Escherichia coli CCM 4517 at 500 micromol/L after 24 to 48 hrs by broth microdilution method; assay type: functional, organism-based; summary of the method: as §4
Enterococcus sp. = test: Antibacterial activity against Enterococcus sp. J 14365/08 at 500 micromol/L after 24 to 48 hrs by broth microdilution method; assay type: functional, organism-based; summary of the method: as §4
[19] = test system: Staphylococcus epidermidis; test: Antibacterial activity against Staphylococcus epidermidis H 6966/08 after 48 hrs by broth microdilution method; assay type: functional; settings: H 6966/08, 48 h; summary of the method: as §4
[20] = test system: Staphylococcus epidermidis; test: Antibacterial activity against Staphylococcus epidermidis H 6966/08 after 24 hrs by broth microdilution method; assay type: functional; settings: H 6966/08, 24 h; summary of the method: as §4
Staphylococcus aureus [21] = test: Antibacterial activity against methicillin-resistant Staphylococcus aureus H 5996/08 after 48 hrs by broth microdilution method; assay type: functional; settings: H 5996/08, 48 h; summary of the method: as §4
Staphylococcus aureus [22] = test: Antibacterial activity against methicillin-resistant Staphylococcus aureus H 5996/08 after 24 hrs by broth microdilution method; assay type: functional; settings: H 5996/08, 24 h; summary of the method: as §4
Staphylococcus aureus [23] = test: Antibacterial activity against Staphylococcus aureus CCM 4516/08 after 48 hrs by broth microdilution method; assay type: functional; settings: CCM 4516/08, 48 h; summary of the method: as §4
Staphylococcus aureus [24] = test: Antibacterial activity against Staphylococcus aureus CCM 4516/08 after 24 hrs by broth microdilution method; assay type: functional; settings: CCM 4516/08, 24 h; summary of the method: as §4
Mycobacterium kansasii [25] = test: Antimycobacterial activity against Mycobacterium kansasii 6509/96 after 21 days; assay type: functional; settings: 6509/96, 504 h; summary of the method: as §1
Mycobacterium kansasii [26] = test: Antimycobacterial activity against Mycobacterium kansasii 6509/96 after 14 days; assay type: functional; settings: 6509/96, 336 h; summary of the method: as §1
Mycobacterium kansasii [27] = test: Antimycobacterial activity against Mycobacterium kansasii 6509/96 after 7 days; assay type: functional; settings: 6509/96, 168 h; summary of the method: as §1
Mycobacterium kansasii [28] = test: Antimycobacterial activity against Mycobacterium kansasii My 235/80 after 21 days; assay type: functional; settings: My 235/80, 504 h; summary of the method: as §1
Mycobacterium kansasii [29] = test: Antimycobacterial activity against Mycobacterium kansasii My 235/80 after 14 days; assay type: functional; settings: My 235/80, 336 h; summary of the method: as §1
HepG2 = test: Cytotoxicity against human HepG2 cells after 24 hrs by CellTiter assay; assay type: cell-based; settings: HepG2, 24 h
Summary of the method: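 HepG2 cells (passage 27–33) in MEM with 10% FBS, L-glutamine and NEAA, seeded at 1×10^4 per well. Treated next day with compounds at 0.1–100 µM (or 0.1–25 µmol/L), triplicates, <1% DMSO, for 24 h at 37 °C, 5% CO2. MTS reagent added for 2 h, absorbance read at 490 nm. IC50 taken against untreated (100%) and 10% DMSO (0%) controls.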

Mycobacterium kansasii [30] = test: Antimycobacterial activity against Mycobacterium kansasii My 235/80 after 7 days; assay type: functional; settings: My 235/80, 168 h; summary of the method: as §1

Row | SMILES | MIC (Mycobacterium avium [1]) [µM] | MIC (Mycobacterium avium [2]) [µM] | MIC [3] [µM] | MIC [4] [µM] | MIC50 [5] [µM] | MIC50 [6] [µM] | MIC50 (Lichtheimia corymbifera [7]) [µM] | MIC50 (Lichtheimia corymbifera [8]) [µM] | MIC50 (Aspergillus fumigatus [9]) [µM] | MIC50 (Aspergillus fumigatus [10]) [µM] | MIC80 (Trichosporon asahii [11]) [µM] | MIC80 (Trichosporon asahii [12]) [µM] | MIC80 (Pichia kudriavzevii [13]) [µM] | MIC80 (Pichia kudriavzevii [14]) [µM] | MIC80 (Candida albicans [15]) [µM] | MIC80 (Candida albicans [16]) [µM] | Activity (Nakaseomyces glabratus) | Activity (Candida tropicalis) | Activity (Pseudomonas aeruginosa) | Activity (Klebsiella pneumoniae [17]) | also measured
1 | CCOP(=O)(OCC)Oc1cc(Cl)ccc1C(=O)Nc1cccc(F)c1 | 16 (≈ 6.43 µg/mL) | 16 (≈ 6.43 µg/mL) | 8 (≈ 3.21 µg/mL) | 8 (≈ 3.21 µg/mL) | 500 (≈ 201 µg/mL) | 500 (≈ 201 µg/mL) | > 500 | > 500 | > 500 | > 500 | > 500 | > 500 | > 500 | > 500 | > 500 | > 500 | inactive | inactive | inactive | inactive | Activity (Klebsiella pneumoniae [18]): inactive; Activity (Escherichia coli): inactive; Activity (Enterococcus sp.): inactive; MIC95 [19]: 250 µM (≈ 100 µg/mL); MIC95 [20]: 250 µM (≈ 100 µg/mL); MIC95 (Staphylococcus aureus [21]): 250 µM (≈ 100 µg/mL); MIC95 (Staphylococcus aureus [22]): 250 µM (≈ 100 µg/mL); MIC95 (Staphylococcus aureus [23]): 250 µM (≈ 100 µg/mL); MIC95 (Staphylococcus aureus [24]): 125 µM (≈ 50.2 µg/mL); MIC (Mycobacterium kansasii [25]): 16 µM (≈ 6.43 µg/mL); MIC (Mycobacterium kansasii [26]): 16 µM (≈ 6.43 µg/mL); MIC (Mycobacterium kansasii [27]): 8 µM (≈ 3.21 µg/mL); MIC (Mycobacterium kansasii [28]): 16 µM (≈ 6.43 µg/mL); MIC (Mycobacterium kansasii [29]): 16 µM (≈ 6.43 µg/mL); IC50 (HepG2): 11.2 µM; MIC (Mycobacterium kansasii [30]): 8 µM (≈ 3.21 µg/mL)
2 | CCOP(=O)(OCC)Oc1ccc(Br)cc1C(=O)Nc1cccc(Br)c1 | 16 (≈ 8.11 µg/mL) | 16 (≈ 8.11 µg/mL) | 2 (≈ 1.01 µg/mL) | 2 (≈ 1.01 µg/mL) | > 500 | > 500 | > 500 | > 500 | > 500 | > 500 | > 500 | > 500 | > 500 | > 500 | > 500 | > 500 | inactive | inactive | inactive | inactive | Activity (Klebsiella pneumoniae [18]): inactive; Activity (Escherichia coli): inactive; Activity (Enterococcus sp.): inactive; MIC95 [19]: 250 µM (≈ 127 µg/mL); MIC95 [20]: 31.2 µM (≈ 15.8 µg/mL); MIC95 (Staphylococcus aureus [21]): 250 µM (≈ 127 µg/mL); MIC95 (Staphylococcus aureus [22]): 31.2 µM (≈ 15.8 µg/mL); MIC95 (Staphylococcus aureus [23]): 250 µM (≈ 127 µg/mL); MIC95 (Staphylococcus aureus [24]): 31.2 µM (≈ 15.8 µg/mL); MIC (Mycobacterium kansasii [25]): 8 µM (≈ 4.06 µg/mL); MIC (Mycobacterium kansasii [26]): 8 µM (≈ 4.06 µg/mL); MIC (Mycobacterium kansasii [27]): 4 µM (≈ 2.03 µg/mL); MIC (Mycobacterium kansasii [28]): 8 µM (≈ 4.06 µg/mL); MIC (Mycobacterium kansasii [29]): 8 µM (≈ 4.06 µg/mL); IC50 (HepG2): 4.41 µM; MIC (Mycobacterium kansasii [30]): 4 µM (≈ 2.03 µg/mL)
